We go through two compounds from ChEMBL document CHEMBL1221358, “Application of a novel in silico high-throughput screen to identify selective inhibitors for protein-protein interactions” (Bioorg Med Chem Lett, 2010).

Each structure is given as a SMILES string. Activity calls are given as the source filed them. The rule behind the calls is not given here.

Data set [1] deals with Toll-like receptor 4 (Homo sapiens) (UniProt O00206). In words: Inhibition of TLR4 binding to […].
The target of data set [2] is T1, Toll-like receptor 4 (Mus musculus) (UniProt Q9QUK6).
T1 sequence (whole entry): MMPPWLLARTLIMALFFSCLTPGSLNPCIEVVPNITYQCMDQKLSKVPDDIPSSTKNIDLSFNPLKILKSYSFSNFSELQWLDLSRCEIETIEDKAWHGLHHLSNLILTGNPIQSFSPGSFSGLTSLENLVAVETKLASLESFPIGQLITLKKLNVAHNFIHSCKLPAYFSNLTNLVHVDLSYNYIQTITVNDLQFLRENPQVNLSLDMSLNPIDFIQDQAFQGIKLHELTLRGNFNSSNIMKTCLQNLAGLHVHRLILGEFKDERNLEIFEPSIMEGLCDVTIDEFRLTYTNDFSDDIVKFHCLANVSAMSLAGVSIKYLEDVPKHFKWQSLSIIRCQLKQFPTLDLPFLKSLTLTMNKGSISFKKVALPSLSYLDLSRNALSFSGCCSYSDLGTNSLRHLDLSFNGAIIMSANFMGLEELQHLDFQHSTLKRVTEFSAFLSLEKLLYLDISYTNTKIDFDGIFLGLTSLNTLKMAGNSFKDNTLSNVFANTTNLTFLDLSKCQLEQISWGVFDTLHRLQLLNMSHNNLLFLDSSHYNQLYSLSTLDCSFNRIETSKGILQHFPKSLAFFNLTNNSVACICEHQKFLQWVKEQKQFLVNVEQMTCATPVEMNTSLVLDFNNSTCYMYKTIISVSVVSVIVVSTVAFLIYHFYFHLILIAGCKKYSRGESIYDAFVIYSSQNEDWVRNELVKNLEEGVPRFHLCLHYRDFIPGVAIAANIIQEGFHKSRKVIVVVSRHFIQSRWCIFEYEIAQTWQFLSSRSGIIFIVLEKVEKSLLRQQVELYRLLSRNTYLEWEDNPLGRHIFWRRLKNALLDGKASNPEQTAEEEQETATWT
In words: Inhibition of LPS-induced TLR4 activation in mouse RAW264.7 cells at 200 nM to 200 uM. It counts as cell-based. The method, boiled down: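 RAW264.7 mouse macrophages plated at 2×10^5 cells/ml on glass-bottom dishes 18 h before imaging. Washed with HBSS/25 mM HEPES pH 7.4, then placed in warmed conditioned Hanks imaging medium. Live-cell frames taken every 7.5 s: 5 baseline frames, vehicle or antagonist added, 20 frames, then LPS (E. coli 0111:B4) added, 20 further frames. C5a added to non-responding dishes to confirm the cells could respond.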

The subject of data set [3] is RAW264.7. Description: Cytotoxicity against mouse RAW264.7 cells. It counts as cell-based.
Data set [4] has as its target T2, Toll-like receptor 6 (Mus musculus) (UniProt Q9EPW9).
T2 sequence (whole entry): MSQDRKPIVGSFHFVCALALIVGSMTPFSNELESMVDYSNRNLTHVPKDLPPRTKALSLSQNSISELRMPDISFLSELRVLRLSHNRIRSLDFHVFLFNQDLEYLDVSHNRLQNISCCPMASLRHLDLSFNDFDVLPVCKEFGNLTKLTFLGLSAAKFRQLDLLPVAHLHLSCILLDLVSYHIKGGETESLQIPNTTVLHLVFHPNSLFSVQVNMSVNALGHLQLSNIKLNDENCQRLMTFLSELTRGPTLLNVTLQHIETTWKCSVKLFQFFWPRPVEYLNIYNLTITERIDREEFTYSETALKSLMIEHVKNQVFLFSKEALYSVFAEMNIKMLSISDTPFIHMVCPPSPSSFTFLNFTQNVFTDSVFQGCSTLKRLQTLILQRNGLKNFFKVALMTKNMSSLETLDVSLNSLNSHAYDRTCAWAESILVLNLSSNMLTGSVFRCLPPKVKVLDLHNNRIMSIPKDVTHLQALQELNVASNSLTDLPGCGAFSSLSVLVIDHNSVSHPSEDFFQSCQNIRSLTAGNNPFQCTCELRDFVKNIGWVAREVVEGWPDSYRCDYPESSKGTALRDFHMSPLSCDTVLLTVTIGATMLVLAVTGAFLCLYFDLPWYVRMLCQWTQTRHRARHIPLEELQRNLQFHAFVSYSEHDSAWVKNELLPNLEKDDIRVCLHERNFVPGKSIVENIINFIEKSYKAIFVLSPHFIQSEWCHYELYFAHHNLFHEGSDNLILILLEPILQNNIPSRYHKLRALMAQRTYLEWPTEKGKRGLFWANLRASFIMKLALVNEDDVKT
In words: Inhibition TLR6-mediated NO production in mouse RAW264.7 cells at 300 nM.

Data set [5] has as its target T3, Toll-like receptor 3 (Mus musculus) (UniProt Q99MB1).
T3 sequence (whole entry): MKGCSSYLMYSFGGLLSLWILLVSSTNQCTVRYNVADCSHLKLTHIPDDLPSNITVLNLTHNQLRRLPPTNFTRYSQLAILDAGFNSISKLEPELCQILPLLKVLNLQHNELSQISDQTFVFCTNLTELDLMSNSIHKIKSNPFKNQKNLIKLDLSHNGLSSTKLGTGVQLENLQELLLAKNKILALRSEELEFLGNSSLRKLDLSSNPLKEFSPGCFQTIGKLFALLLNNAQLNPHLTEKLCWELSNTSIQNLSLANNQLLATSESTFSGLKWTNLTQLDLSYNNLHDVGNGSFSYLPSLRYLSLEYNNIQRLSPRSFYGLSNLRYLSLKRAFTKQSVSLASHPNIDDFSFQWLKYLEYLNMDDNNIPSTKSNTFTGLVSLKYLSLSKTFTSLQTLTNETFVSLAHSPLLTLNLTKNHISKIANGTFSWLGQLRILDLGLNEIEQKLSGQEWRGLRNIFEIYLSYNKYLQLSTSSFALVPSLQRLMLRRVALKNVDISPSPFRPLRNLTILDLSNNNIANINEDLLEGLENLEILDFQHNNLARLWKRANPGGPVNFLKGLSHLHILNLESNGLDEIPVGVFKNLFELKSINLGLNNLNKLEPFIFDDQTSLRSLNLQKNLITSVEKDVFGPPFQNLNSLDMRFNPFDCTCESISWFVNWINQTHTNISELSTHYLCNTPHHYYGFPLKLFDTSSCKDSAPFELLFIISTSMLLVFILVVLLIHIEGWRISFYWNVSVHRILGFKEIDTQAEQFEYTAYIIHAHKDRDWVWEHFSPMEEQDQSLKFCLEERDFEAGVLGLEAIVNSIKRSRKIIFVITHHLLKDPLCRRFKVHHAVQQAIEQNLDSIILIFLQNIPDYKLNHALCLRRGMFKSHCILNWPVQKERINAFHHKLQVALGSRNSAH
Description: Inhibition TLR3-mediated NO production in mouse RAW264.7 cells at 300 nM.

In data set [6] the target is T1, Toll-like receptor 4 (Mus musculus). In words: Inhibition TLR4-mediated NO production in mouse RAW264.7 cells at 300 nM.
Data set [7] has as its target T4, Toll-like receptor 7 (Mus musculus) (UniProt P58681).
T4 sequence (whole entry): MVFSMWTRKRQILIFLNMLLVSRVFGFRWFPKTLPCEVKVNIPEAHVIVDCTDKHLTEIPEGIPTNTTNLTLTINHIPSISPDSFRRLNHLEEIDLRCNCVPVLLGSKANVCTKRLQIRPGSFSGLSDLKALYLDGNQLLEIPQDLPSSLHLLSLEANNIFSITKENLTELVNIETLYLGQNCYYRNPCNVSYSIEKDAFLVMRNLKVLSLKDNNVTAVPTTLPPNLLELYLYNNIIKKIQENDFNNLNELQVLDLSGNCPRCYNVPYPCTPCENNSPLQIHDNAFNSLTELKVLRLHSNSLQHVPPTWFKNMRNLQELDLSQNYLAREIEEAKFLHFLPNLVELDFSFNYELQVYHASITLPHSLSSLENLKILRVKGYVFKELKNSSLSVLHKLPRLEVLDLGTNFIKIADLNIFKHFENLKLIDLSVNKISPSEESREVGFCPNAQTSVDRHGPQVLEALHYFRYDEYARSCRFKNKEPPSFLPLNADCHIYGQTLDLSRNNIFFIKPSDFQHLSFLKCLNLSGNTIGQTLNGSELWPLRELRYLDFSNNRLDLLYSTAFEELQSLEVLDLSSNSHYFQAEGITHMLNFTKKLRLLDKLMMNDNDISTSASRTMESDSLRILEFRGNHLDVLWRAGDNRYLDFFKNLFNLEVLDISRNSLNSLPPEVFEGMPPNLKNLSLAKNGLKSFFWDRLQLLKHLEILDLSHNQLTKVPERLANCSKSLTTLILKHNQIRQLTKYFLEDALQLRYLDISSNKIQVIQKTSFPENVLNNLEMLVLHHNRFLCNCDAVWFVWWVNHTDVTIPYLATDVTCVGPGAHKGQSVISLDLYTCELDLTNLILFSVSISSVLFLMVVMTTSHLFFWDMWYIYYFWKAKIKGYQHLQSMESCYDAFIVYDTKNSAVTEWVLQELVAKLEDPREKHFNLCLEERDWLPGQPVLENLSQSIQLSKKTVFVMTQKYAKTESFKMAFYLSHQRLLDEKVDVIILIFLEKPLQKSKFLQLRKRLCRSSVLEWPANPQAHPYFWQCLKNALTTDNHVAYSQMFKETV
In words: Inhibition TLR7-mediated NO production in mouse RAW264.7 cells at 300 nM.

The target of data set [8] is Toll-like receptor 2 (Mus musculus) (UniProt Q9QUN7). Description: Inhibition TLR2-mediated NO production in mouse RAW264.7 cells at 300 nM.
The target of data set [9] is T5, Toll-like receptor 1 (Mus musculus) (UniProt Q9EPQ1).
T5 sequence (whole entry): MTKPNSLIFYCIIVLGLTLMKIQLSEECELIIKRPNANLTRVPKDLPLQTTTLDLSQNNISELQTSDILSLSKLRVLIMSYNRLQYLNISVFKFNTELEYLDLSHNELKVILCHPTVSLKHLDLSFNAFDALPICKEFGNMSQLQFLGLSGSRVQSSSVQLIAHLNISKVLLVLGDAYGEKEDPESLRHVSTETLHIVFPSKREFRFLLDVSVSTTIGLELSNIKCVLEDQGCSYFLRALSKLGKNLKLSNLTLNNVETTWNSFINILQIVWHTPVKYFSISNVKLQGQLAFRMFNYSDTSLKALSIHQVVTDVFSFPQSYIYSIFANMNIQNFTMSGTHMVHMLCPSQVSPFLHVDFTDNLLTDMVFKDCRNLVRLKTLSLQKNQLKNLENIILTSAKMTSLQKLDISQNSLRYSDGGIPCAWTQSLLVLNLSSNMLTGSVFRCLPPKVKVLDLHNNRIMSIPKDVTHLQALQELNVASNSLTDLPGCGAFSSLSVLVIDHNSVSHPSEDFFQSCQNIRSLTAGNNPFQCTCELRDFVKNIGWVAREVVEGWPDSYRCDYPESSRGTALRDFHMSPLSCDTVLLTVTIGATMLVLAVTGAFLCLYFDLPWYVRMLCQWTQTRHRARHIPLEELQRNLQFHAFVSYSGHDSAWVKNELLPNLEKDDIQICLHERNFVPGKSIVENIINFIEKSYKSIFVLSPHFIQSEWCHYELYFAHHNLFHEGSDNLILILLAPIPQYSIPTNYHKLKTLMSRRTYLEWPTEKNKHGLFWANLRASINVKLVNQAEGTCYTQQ
Description: Inhibition TLR1-mediated NO production in mouse RAW264.7 cells at 300 nM.

Toll-like receptor 4 (Homo sapiens), sequence (O00206 whole entry): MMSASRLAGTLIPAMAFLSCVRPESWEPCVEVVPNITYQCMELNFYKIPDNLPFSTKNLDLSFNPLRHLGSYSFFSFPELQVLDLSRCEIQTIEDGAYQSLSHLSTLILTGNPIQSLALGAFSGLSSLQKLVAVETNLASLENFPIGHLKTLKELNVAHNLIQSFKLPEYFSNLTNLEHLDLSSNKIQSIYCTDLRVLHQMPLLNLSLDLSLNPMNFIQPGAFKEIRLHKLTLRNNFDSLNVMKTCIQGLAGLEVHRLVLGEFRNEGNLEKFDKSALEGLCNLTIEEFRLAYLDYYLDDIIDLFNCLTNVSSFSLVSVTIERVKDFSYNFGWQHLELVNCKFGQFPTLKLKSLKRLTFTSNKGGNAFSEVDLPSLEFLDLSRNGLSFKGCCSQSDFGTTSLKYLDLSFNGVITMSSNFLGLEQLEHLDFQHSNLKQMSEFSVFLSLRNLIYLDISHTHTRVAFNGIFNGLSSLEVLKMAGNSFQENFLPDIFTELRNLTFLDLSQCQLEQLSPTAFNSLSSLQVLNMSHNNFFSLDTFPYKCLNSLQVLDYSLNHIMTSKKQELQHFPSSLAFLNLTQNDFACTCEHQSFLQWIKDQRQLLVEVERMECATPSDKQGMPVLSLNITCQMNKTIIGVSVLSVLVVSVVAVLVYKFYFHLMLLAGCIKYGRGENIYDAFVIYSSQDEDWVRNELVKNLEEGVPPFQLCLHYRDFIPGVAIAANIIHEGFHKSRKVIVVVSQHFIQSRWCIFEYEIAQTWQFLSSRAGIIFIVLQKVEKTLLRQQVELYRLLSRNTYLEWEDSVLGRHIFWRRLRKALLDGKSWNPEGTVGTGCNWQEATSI
Toll-like receptor 2 (Mus musculus), sequence (Q9QUN7 whole entry): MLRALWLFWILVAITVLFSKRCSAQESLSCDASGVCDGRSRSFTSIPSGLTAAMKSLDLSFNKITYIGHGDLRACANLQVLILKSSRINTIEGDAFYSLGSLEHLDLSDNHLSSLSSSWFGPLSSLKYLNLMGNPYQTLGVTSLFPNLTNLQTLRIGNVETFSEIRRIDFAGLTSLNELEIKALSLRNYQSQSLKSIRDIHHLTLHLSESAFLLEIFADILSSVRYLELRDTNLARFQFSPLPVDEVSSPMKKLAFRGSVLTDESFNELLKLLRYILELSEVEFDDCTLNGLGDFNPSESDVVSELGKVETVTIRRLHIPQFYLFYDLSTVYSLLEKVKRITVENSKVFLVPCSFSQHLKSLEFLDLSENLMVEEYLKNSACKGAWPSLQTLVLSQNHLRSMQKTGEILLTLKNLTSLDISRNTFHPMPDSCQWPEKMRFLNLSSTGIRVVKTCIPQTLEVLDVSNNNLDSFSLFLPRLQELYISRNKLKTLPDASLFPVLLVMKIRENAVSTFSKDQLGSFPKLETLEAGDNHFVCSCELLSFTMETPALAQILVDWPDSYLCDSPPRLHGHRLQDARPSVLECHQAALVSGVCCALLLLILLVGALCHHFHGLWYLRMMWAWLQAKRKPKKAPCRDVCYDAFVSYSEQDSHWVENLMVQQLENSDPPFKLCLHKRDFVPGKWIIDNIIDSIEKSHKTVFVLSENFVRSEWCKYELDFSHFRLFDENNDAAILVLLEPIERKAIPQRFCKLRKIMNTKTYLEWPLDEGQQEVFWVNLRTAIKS

With `CC(C)CC(=O)Nc1ccc(OC(=O)C23CC4CC(CC(C4)C2)C3)cc1`, the outcome in [1] and in data set [2] was Active. Besides, the Activity entry in data set [3] is given as “Non-toxic”.
With `CCOc1ccc(OCC(O)CN(C)Cc2c(C)nn(Cc3ccccc3Cl)c2C)cc1` (configuration not stated), the outcome in data set [4], in data set [5], in data set [7], in data set [8] and in data set [9] was inactive. The result in data set [1], in data set [2] and in [6] was Active. For the same compound, the Activity result in data set [3] is on record as “Non-toxic”.
